This is a sample that favours compounds with a hit; in the whole collection about 4% have one here.
Yeast life ext: yeast lifespan extension; inhibition of the nicotinamide effect, % at 10 µM; hit rate 0.68% among 130,000; S. cerevisiae growth with nicotinamide, OD615; deaD strain in restrictive glucose medium;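 active = inhibition above a set limit, placed 3 SD over the median of all compounds, cut at about 26% in these data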;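 also: 0% = nicotinamide-treated wells and 100% = cells grown without nicotinamide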
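Material: Modified budding yeast, DeaD strain | Medium: Restrictive glucose medium | Probe or stimulus: 1.5 mM nicotinamide | Dosing: Single dose 10 µM compound, 0.25% DMSO | Times: 48 h at 30 °C | Technique: OD615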
RAM inhibit: inhibitors of the yeast RAM network | S. cerevisiae dse1pr::URA3 reporter, 5-FOA growth OD615, 2 d; analog-sensitive cbk1-as2 kinase mutant strain | inhibition, % at 50 µM | hit rate 1.8% among 190,000;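 active = inhibition above a set limit, 3 SD over mean compound inhibition, cut at about 8.4% in these data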;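 also: 0% = DMSO-only wells with no growth and 100% = 10 µM 1-NA-PP1 full growth; inhibition rescues growth on 5-FOA so higher OD means more RAM inhibition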
Yeast growth inh: chemicals that inhibit yeast BB579 growth in restrictive medium (lifespan-shortening candidates); hit rate 0.51% among 140,000; inhibition, % at 10 µM; AID 804; S. cerevisiae BB579 growth, OD615, 48 h;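 active = inhibition above a set limit, 3 SD over the mean compound inhibition, cut at about 44% in these data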
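Material: Saccharomyces cerevisiae DeaD strain BB579, replicative lifespan model yeast; buffer or medium: CSMM-D restrictive synthetic medium containing dextrose (glucose); compound: 10 µM single dose, DMSO 0.25%; timing: 48 h compound exposure at 30 °C after 4 h preincubation; signal: turbidity as optical density at 615 nm; benchmarks: positive control amphotericin B 10 µg/mL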
Measles CPE: protection of cells from measles virus; hit rate 1.5% among 140,000; AID 841; protection (pct of control), % at 4 µM; Measles virus-infected cells, CPE protection, absorbance; in the data active = protection mostly above about 24%, no sharp cut-off; inactive = mostly below about 26%
MDM2 E3 inh: Mdm2 E3 ligase (human) inhibition | Q00987 | cell-based MDM2 ubiquitination luciferase reporter, 2 h; 0 = plate control, 100 = twice control, blank-subtracted | signal enhancement, % at 5 µM | hit rate 0.11% among 210,000 | AID 1230;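 active = signal enhancement of 30% or more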;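 also: luminescence tracks abundance of the self-degrading MDM2-luciferase fusion protein; higher signal means inhibition of MDM2 E3 ligase activity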
Target sequence (Q00987 whole entry, looked up, the tested form may be a part): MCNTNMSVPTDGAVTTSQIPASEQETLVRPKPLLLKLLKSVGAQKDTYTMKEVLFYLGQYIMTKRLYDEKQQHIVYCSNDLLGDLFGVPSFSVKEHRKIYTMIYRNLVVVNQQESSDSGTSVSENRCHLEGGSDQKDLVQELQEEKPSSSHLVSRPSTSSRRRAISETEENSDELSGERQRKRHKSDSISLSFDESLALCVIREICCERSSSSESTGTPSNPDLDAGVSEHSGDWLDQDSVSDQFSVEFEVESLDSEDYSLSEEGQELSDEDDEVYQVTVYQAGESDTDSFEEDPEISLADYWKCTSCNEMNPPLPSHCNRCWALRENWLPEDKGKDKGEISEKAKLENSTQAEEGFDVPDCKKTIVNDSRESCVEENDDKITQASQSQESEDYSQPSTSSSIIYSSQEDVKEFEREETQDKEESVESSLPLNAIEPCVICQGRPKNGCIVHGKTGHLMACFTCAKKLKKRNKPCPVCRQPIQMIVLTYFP
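Buffer or medium: Cells held in DMEM | Assay system: Stable mammalian line carrying autodegrading MDM2–luciferase fusion reporter | Quantity: 2000 cells/well | Times: 4 h settle plus 2 h compound, 37 °C | Doses: One concentration, 5 µM, with 0.2% DMSO | Technique: Luminescence with SteadyLite reagent, 15 min at room temperature | Benchmarks: Plate controls and plate blanks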
INS promoter inh: TRM-6 insulin promoter activity inhibition; TRM-6 cells, insulin promoter-eGFP reporter, imaging; reporter expression induced with tamoxifen; inhibition, % at 2 µM; hit rate 0.9% among 130,000;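 active = inhibition above the mean plus 3 SD, with well images judged a real hit on visual review, cut at about 60% in these data, passing the limit was not always enough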
An asterisk follows results filed as active; . = no result shown.

SMILES | Yeast life ext | RAM inhibit | Yeast growth inh | Measles CPE | MDM2 E3 inh | INS promoter inh
C#CCNC(=O)C1=C[C@H](c2csc3ccccc23)C[C@H](OCc2ccc(CO)cc2)O1 | . | 8.5* | . | . | . | .
N#C/C(=C1/CCCCCN1)c1nc2ccccc2[nH]1 | -7.7 | 0.6 | -16.4 | 20.2 | -14.4 | .
N#CCc1cc2ccc3cccc4ccc(c1)c2c34 | . | . | . | . | -6.5 | .
CC(OC(=O)/C=C/c1ccco1)C(=O)Nc1cccc([N+](=O)[O-])c1 (stereo not given) | 5.2 | 9.0* | -19.7 | 9.9 | -10.2 | .
O=C(Nc1cccc(F)c1)c1cc(S(=O)(=O)NCCC2=CCCCC2)ccc1F | 1.5 | 10.9* | -42.2 | 25.2 | -0.1 | .
COc1cc2c(cc1NC(=O)CSc1ccccc1)oc1ccccc12 | 2.5 | 10.6* | -14.1 | 15.2 | . | -20.0
CC(OC(=O)Cc1ccc(Cl)cc1)C(=O)NCCC1=CCCCC1 (stereo not given) | 4.6 | 9.0* | -0.9 | 19.8 | -3.0 | 0.0
O=C(NCCN1C(=O)S/C(=C/c2ccccc2)C1=O)C1CCCN1C(=O)c1cccs1 (stereo not given) | -5.1 | 9.5* | -33.3 | 11.3 | -9.7 | .
CSc1nc2ccccc2cc1/C=C(\C#N)c1ccccc1 | -5.7 | 6.4 | -61.7 | 4.0 | -9.5 | 27.6
CC1CCC(C(C)C)C(OC(=O)CSc2n[nH]c(=O)[nH]c2=O)C1 (stereo not given) | 47.5* | 2.4 | -46.9 | 12.8 | 3.2 | 30.4
CC(=O)NC12CC3CC(C1)CC(C(=O)Nc1nccs1)(C3)C2 | -5.7 | 10.5* | -7.7 | 23.3 | -6.6 | .
O=C(Nc1ccccc1)c1cccc(S(=O)(=O)N2CCCCC2)c1 | -9.5 | 0.5 | -23.8 | 24.4 | -3.2 | -21.6
Cc1ccc(S(=O)(=O)CC(=O)c2cc(C)c(O)c(C)c2)cc1 | . | 0.0 | . | . | -2.8 | .
O=C(CSc1nc2ccccc2s1)N/N=C/c1ccc(C(=O)O)cc1 | . | 10.1* | . | . | -12.8 | -161.1
COc1ccc(NC(=O)c2cc(C)cc(C)c2)cc1[N+](=O)[O-] | . | 1.8 | . | . | 0.5 | .
CN1CCN(S(=O)(=O)c2ccc3[nH]c(=O)oc3c2)CC1 | 4.3 | 0.8 | -24.0 | 39.6* | -6.7 | 35.7
COC(=O)C1=C2SCC(=O)N2C(N)=C(C#N)C1 | . | . | . | . | -6.7 | .
CN(C)c1nc(NC(C)(C)C)nc(SCC(=O)Nc2ccccc2)n1 | . | 2.4 | . | . | -7.6 | 80.5*
CC(=O)OC(C#CCN1CCOCC1)c1ccccc1 (stereo not given) | -4.2 | 3.1 | -42.0 | 46.3* | -3.7 | 50.0
COCCCNC(=O)/C=C/c1c(Cl)cccc1Cl | -5.9 | 0.9 | -24.2 | 15.2 | -13.3 | 31.6
CN(Cc1ccccc1)c1nc2c(c(=O)[nH]c(=O)n2C)n1CCOc1ccccc1 | -5.0 | 0.6 | -45.7 | 5.9 | -54.7 | -35.7
O=C(O)c1cccc(NC(=O)c2ccc(Cl)c(S(=O)(=O)N3CCCCCC3)c2)c1 | . | 9.7* | . | . | -6.0 | 41.2
CCC1C(=O)N=C(SCC(=O)Nc2ccccc2)NC1=O (stereo not given) | . | 0.7 | 50.9* | 9.9 | -9.8 | -58.1
C#Cc1ccc([C@@H]2C=C(C(=O)OCC=C)O[C@H](OCc3ccc(CO)cc3)C2)cc1 | . | 10.3* | . | . | . | .
O=C(CCSc1nnc(-c2ccncc2)o1)Nc1ccc(Cl)cc1 | -11.7 | 0.6 | 85.6* | 25.8 | -21.7 | .
SMILES | Yeast life ext | RAM inhibit | Yeast growth inh | Measles CPE | MDM2 E3 inh | INS promoter inh
COCCn1c(C)cc(C(=O)CSc2cc(C)c3ccc(OC)cc3n2)c1C | 6.4 | 4.6 | -44.5 | 8.1 | -4.9 | -14.7
C1=CCC(/C=N/n2cnnc2)CC1 (stereo not given) | 9.8 | -0.1 | -16.7 | 31.1* | -7.6 | -16.1
CC(C)(C)NS(=O)(=O)c1ccc2c(c1)oc(=O)c1cc(S(=O)(=O)NC(C)(C)C)ccc12 | -8.7 | 6.3 | -23.8 | 7.1 | -4.0 | 46.4
Cn1c(=O)c2c(ncn2CC(=O)OCC(=O)NCc2ccccc2Cl)n(C)c1=O | 8.1 | 0.8 | -35.1 | 2.8 | 2.4 | -93.3
CC(C)(CCl)C(=O)Nc1ccc(C(F)(F)F)cc1 | . | 0.0 | . | . | 2.1 | 84.6*
COCCN(C(=O)Cc1cccs1)c1nnc(-c2cccnc2)s1 | -14.2 | 3.1 | -23.5 | 20.1* | 12.6 | 5.6
CC(C)CCN(C(=S)NC(=O)C1CCCCC1)c1c(N)n(Cc2ccccc2)c(=O)[nH]c1=O | . | 1.1 | . | . | -16.9 | -75.0
O=C(NCCc1ccccc1)NC1CCCCC1 | -11.1 | -0.7 | 18.7 | 10.7 | -35.5 | 80.0*
CCOC(=O)N1CCN(C(=O)C(CC)n2nc(C)c3sc4ccccc4c3c2=O)CC1 (stereo not given) | 3.1 | 2.4 | -26.2 | 19.3 | -3.9 | 9.1
S=c1[nH]nc(-c2ccncc2)n1Cc1ccccc1 | -6.7 | 0.7 | 2.9 | 2.0 | 15.4 | .
CC(=O)NCCn1c(SCc2cc(F)ccc2F)nc2ccccc2c1=O | -5.2 | 5.1 | -51.6 | 40.5* | -3.0 | 31.4
O=c1[nH]c2ccc(Cl)cc2c(O)c1Cc1ccccc1 | . | 3.6 | . | . | -4.2 | 72.7*
COCCN1C(=O)c2ccccc2C(C(=O)NCCCN2CCCC2=O)C1c1c[nH]c2ccccc12 (stereo not given) | 1.2 | 2.1 | -33.4 | 20.4 | -7.5 | .
Nc1nonc1C(=O)N/N=C/c1ccc(-c2ccc(Cl)c(C(=O)O)c2)o1 | . | 2.5 | . | . | -5.7 | .
CCCN(CCC)S(=O)(=O)c1ccc(Cl)c([N+](=O)[O-])c1 | . | 0.4 | . | . | -28.1 | .
Cc1ccc(C)c(OCC(=O)N2CCOCC2)c1 | -4.4 | 1.8 | -30.9 | 5.9 | -11.4 | 88.6*
CCOC(=O)c1cnc(-n2nc(C)cc2C)nc1NCCc1ccccc1 | -14.9 | -1.5 | 52.3* | 27.1 | 3.9 | -7.1
Cc1ccc(NC(=O)C2(c3ccccc3)CC2(Cl)Cl)cc1C (stereo not given) | -13.5 | 4.2 | -28.2 | 9.3 | -14.5 | -41.2
CS(=O)(=O)N(Cc1ccccc1)c1ccc(C(=O)NCc2ccccc2)cc1 | -7.1 | 6.7 | -12.7 | 43.9* | -13.5 | 10.7
Cc1ccc2nc(Nc3ccccc3)c(/C=N/O)c(=O)n2c1 | 27.0* | 1.1 | -23.0 | 0.9 | -17.4 | 56.2
COC(=O)[C@@H](NC(=O)Nc1ccc(OC(F)(F)F)cc1)C(C)C | -9.4 | 2.1 | -32.7 | 6.7 | -1.8 | .
O=[N+]([O-])c1cc(C2Nc3cccc4cccc(c34)N2)ccc1Cl | -0.8 | 11.0* | -34.5 | 15.5 | -10.4 | .
COC(=O)CNC(=O)c1c(-c2c(Cl)cccc2Cl)noc1C | -18.4 | 3.8 | -4.0 | 41.4* | -8.8 | 58.3
